The target of test [1] is Protein mono-ADP-ribosyltransferase PARP4 (Homo sapiens, UniProt Q9UKK3). The experiment in a line: Inhibition of N-terminal His-tagged recombinant human PARP4 brct-catalytic domain (369 to 573 residues) expressed in Escherichia coli BL21 (DE3) preincubated with 6-a-NAD+ for 5 to 10 mins followed by enzyme addition and measured after 60 mins using NAD+ as substrate byHRP based chemiluminescence assay. A digest of the protocol:
(§1)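 Plate-based PASTA assay. His6-SRPK2 is captured on nickel-coated wells as the ADP-ribosylation substrate in HEPES pH 7.5 buffer with NaCl, MgCl2 and TCEP. Recombinant PARP is added at 4–400 nM (2×). Inhibitor (0–200 μM) is premixed with 200 μM 6-a-NAD+ (2×) and reacted 60 min at 30 °C. Incorporated label is click-conjugated to biotin-azide and detected with streptavidin-HRP by chemifluorescence (ex 570/em 600). IC50 is the mean of ≥3 independent assays.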

Test [2] deals with Poly [ADP-ribose] polymerase 1 (Homo sapiens, UniProt P09874). The experiment in a line: Inhibition of N-terminal His-tagged full length human PARP1 expressed in Escherichia coli BL21 (DE3) preincubated with 6-a-NAD+ for 5 to 10 mins followed by enzyme addition and measured after 60 mins using NAD+ as substrate byHRP based chemiluminescence assay. The gist of the method:
as §1

Test [3] has as its target Poly [ADP-ribose] polymerase 2 (Homo sapiens, UniProt Q9UGN5). As to the kind of experiment: Inhibition of N-terminal His-tagged full length human PARP2 expressed in Escherichia coli BL21 (DE3) preincubated with 6-a-NAD+ for 5 to 10 mins followed by enzyme addition and measured after 60 mins using NAD+ as substrate byHRP based chemiluminescence assay. A digest of the protocol:
as §1

Test [4] deals with T1, Protein mono-ADP-ribosyltransferase PARP15 (Homo sapiens, UniProt Q460N3).
T1 sequence (Q460N3 whole entry): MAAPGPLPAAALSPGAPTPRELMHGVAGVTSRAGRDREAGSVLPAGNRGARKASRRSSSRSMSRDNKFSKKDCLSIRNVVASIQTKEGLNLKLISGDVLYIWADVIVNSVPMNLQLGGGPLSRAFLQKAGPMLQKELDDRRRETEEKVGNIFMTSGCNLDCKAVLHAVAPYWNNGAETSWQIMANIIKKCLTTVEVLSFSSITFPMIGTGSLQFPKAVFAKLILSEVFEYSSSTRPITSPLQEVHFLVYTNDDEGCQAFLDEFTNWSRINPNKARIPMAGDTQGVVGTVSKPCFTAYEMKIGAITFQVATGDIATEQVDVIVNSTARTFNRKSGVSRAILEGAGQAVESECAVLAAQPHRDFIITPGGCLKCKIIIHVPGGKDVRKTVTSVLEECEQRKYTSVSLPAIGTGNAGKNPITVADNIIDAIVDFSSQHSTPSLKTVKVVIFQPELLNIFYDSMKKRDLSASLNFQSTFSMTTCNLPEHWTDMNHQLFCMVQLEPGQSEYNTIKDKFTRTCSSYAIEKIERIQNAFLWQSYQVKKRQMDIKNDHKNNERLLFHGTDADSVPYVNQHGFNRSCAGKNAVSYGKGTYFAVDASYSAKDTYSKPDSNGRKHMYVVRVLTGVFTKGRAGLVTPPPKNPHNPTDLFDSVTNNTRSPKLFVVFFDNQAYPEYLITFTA
The experiment in a line: Inhibition of N-terminal His-tagged human PARP15 catalytic domain expressed in Escherichia coli BL21 (DE3) preincubated with 6-a-NAD+ for 5 to 10 mins followed by enzyme addition and measured after 60 mins using NAD+ as substrate byHRP based chemiluminescence assay. A digest of the protocol: as §1

In test [5] the target is T2, Protein mono-ADP-ribosyltransferase PARP11 (Homo sapiens, UniProt Q9NR21).
T2 sequence (Q9NR21 whole entry): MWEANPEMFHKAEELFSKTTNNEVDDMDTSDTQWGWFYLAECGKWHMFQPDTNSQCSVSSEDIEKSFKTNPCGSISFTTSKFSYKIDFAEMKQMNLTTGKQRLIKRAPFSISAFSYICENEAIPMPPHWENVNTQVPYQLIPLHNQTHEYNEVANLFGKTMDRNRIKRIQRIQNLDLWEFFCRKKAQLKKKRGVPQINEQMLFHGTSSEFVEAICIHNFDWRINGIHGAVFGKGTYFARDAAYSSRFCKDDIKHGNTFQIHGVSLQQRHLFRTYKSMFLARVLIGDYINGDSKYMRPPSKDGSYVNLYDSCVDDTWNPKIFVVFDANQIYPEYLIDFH
As to the kind of experiment: Inhibition of N-terminal His-tagged full length human PARP11 expressed in Escherichia coli BL21 (DE3) preincubated with 6-a-NAD+ for 5 to 10 mins followed by enzyme addition and measured after 60 mins using NAD+ as substrate byHRP based chemiluminescence assay. The gist of the method: as §1

Protein mono-ADP-ribosyltransferase PARP4, sequence (Q9UKK3 whole entry, the tested form may be a part): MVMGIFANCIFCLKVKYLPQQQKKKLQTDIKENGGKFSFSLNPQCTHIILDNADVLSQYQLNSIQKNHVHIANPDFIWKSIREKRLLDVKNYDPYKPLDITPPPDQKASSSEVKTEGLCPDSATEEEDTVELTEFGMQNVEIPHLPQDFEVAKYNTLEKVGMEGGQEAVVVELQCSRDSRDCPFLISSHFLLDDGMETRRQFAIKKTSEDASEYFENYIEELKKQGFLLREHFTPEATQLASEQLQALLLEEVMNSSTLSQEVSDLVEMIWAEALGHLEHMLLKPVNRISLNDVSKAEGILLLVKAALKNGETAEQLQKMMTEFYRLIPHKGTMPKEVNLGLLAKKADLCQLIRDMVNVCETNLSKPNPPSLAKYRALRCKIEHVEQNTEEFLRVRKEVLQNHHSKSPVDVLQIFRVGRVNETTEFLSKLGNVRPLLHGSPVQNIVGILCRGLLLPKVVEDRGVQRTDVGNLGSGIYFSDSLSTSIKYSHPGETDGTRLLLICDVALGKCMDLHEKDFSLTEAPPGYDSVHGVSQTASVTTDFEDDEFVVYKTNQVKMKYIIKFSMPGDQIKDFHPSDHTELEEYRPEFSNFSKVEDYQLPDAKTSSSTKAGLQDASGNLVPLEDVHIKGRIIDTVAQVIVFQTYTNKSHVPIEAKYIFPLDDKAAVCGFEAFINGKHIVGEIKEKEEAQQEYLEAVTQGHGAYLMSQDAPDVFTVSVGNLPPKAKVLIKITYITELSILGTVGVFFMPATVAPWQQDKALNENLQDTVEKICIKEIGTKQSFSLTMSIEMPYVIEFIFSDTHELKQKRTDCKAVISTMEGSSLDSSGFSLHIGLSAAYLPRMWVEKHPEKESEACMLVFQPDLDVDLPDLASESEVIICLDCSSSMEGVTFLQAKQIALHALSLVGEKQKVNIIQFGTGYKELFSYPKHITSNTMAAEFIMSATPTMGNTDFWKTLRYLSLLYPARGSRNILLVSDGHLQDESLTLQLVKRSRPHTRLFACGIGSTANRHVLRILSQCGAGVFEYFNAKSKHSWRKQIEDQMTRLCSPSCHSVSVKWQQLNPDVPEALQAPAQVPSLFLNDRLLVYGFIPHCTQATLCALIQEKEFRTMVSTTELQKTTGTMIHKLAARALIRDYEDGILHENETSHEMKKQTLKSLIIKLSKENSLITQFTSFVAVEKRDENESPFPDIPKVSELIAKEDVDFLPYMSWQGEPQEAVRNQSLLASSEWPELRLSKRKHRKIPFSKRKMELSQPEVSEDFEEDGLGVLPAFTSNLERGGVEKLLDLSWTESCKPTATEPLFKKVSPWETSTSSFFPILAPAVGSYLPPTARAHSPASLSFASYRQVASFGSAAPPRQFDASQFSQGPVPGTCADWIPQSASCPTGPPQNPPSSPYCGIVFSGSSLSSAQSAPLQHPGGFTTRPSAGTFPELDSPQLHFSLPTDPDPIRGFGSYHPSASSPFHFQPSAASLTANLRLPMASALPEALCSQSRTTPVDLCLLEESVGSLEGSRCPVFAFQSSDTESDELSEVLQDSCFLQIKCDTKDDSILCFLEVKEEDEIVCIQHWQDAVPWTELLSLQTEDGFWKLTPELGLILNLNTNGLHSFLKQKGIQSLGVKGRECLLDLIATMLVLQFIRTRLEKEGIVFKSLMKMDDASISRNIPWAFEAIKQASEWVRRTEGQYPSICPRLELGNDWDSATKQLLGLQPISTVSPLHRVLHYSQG
Poly [ADP-ribose] polymerase 2, sequence (Q9UGN5 whole entry): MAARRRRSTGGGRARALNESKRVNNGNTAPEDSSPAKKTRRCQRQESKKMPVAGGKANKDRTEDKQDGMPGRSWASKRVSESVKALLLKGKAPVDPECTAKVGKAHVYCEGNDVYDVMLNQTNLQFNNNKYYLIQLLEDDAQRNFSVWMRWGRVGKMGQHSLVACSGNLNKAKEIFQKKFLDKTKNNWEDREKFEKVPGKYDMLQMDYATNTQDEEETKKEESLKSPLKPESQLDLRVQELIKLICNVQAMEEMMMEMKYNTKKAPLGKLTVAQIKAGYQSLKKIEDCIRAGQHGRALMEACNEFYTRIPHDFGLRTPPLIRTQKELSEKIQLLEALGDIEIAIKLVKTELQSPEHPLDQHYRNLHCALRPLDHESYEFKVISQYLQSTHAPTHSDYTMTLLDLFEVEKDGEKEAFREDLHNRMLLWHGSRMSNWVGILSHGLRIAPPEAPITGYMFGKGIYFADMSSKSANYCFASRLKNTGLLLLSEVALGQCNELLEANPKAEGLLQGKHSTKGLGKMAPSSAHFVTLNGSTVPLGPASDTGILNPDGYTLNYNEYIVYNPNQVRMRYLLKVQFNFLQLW
Poly [ADP-ribose] polymerase 1, sequence (P09874 whole entry): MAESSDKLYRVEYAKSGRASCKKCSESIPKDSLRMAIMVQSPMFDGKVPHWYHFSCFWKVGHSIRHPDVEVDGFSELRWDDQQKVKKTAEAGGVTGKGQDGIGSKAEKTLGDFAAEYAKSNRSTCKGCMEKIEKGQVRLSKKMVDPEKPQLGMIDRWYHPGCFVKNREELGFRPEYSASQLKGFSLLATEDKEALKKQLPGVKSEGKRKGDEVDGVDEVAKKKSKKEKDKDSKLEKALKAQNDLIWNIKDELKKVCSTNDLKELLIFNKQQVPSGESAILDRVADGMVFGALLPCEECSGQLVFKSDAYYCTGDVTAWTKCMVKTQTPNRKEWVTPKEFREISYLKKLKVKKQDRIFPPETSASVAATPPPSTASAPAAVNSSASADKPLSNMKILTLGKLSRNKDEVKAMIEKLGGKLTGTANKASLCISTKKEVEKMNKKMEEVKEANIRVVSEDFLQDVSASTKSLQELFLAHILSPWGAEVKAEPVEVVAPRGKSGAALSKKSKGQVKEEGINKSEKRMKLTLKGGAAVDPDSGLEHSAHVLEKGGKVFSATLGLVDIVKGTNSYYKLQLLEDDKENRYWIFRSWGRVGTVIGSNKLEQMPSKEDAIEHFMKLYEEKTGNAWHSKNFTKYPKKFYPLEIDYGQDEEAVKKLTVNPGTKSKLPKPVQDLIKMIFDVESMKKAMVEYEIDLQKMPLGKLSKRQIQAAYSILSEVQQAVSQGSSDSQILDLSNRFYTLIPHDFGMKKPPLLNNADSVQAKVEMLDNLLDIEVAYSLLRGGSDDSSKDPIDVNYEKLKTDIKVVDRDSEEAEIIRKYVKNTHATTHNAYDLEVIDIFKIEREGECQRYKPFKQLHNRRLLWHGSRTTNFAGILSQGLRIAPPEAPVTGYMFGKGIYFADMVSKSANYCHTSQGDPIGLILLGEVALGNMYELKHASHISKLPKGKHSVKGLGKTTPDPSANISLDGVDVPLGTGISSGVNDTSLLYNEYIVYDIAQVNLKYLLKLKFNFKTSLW

Take `Cc1cc(I)cc2c(=O)[nH]c(CSc3ncccn3)nc12`: the IC50 (as a rule, the point on the concentration scale where inhibition reaches its midpoint) in test [1] was found to be 2700 nM. In the case of `Cc1cc(I)cc2c(=O)[nH]c(CSc3ccc(C(=O)O)cc3)nc12`, the IC50 in test [1] was 800 nM. In the case of `Cc1cc(C)c2nc(CSc3ncccn3)[nH]c(=O)c2c1`, the IC50 amounted to 500 nM in test [1] and 100 nM in test [2]. Consider `Cc1cc(Br)cc2c(=O)[nH]c(CSc3ncccn3)nc12`, for which the IC50 in test [1] is 800 nM; in test [3], 2000 nM; in test [2], 2500 nM. As to `CC#Cc1cc(C)c2nc(CSc3ncccn3)[nH]c(=O)c2c1`, half-maximal inhibition in test [4] (IC50) required 3300 nM.

With `Cc1cc(Br)cc2c(=O)[nH]c(CSc3ccc(C(=O)O)cc3)nc12`, in test [1], the half-inhibitory concentration (IC50) amounted to 1900 nM.

With `Cc1cccc2c(=O)[nH]c(CSc3ncccn3)nc12`, the IC50 in test [5] amounted to 200 nM; in test [3], 800 nM.

(Values after ChEMBL document CHEMBL5107944, “Rational design of selective inhibitors of PARP4” (RSC Med Chem, 2021).)
